Source: the RNAGym collection of RNA variant scans (doi:10.1126/science.aae0568)
Variants at the floor of the assay were thinned out.

B1: tRNA (parent)
chain: GUUCCGUUGGCGUAAUGGUAACGCGUCUCCCUCCUAAGGAGAAGACUGCGGGUUCGAGUCCCGUACGGAACG

Variants of: B1
Assay: yeast fitness relative to wild type (ratio to wild type); higher = fitter; tRNA-Arg(CCU), competitive growth, 37 C, YPD
Summary of the method: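 Amplicons of the tRNA-Arg(CCU) gene were sequenced, 100-nucleotide paired-end, from the start population and from each end population of a pooled yeast competition. The competition, in six parallel replicates, lasted 24 hours in YPD at 37°C. Fitness relative to wild type was calculated from changes in genotype frequencies. Genotypes had to have ≥ 100 starting reads, and estimates < 0.5 were set to 0.5.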

Point of comparison: U3C U19A C22U, yeast fitness 0.558. Against it:
- C4A A20U A43U — lower, ≤ 0.5
- C4A A21C U54A — lower, ≤ 0.5
- C4A A14U C31U A40U G41C A45C A69C — higher, 0.599
- U3G C33U A42G C61A — lower, 0.538
- U3G C5A G63A — lower, ≤ 0.5
- U3C G17A U54C — lower, ≤ 0.5
- U3G C5U U26A — lower, ≤ 0.5
- U3G U13C C33A A42U C49U C55A — lower, ≤ 0.5
- C4A A21C A70C — lower, ≤ 0.5
- U3C G25A A45G — higher, 0.59
- C4A A14C G41A G48C C55A A65C — lower, 0.556
- U3G U8C A70C — higher, 0.59
- U3C G50A A65U — higher, 0.652
- C4A A14G C30G A45G — higher, 0.758
- U3G C11U U64C — lower, ≤ 0.5
- C4A A36G G44U G51C A65U — lower, ≤ 0.5
- U3C G18C C30U A36U C55A — lower, ≤ 0.5
- U3C U32C A65U G68A — lower, ≤ 0.5
- U3G U8C C24A C30U — lower, ≤ 0.5
- U3C G67A — higher, 0.871
- C4A A14C A70G — lower, ≤ 0.5
- C4A A14U — higher, 0.698
- C4A A14G — higher, 0.72
- U3G A45C G63A A69U — higher, 0.831
- U3G U16G A21G C29A U32C C33U C34A — higher, 0.788
- U3C U7G G38C — lower, ≤ 0.5
- U3G A45G A65G — higher, 0.729
- C4A A14G A20U C49A — higher, 0.87
- C4A A20U C29G C49G G63C — lower, ≤ 0.5
- U3G C11U U47A G48C — higher, 0.675
- U3G C22U A57G C60A — lower, ≤ 0.5
- U3G C24U C27G C30A A65U A69U — lower, ≤ 0.5
- U3G G68A — higher, 0.851
- U3C G50A A57G — higher, 0.632
- U3G A43G A65U — higher, 0.701
- U3C G25A A37U — higher, 0.574
- U3G U8A G18C — higher, 0.63
- C4A A21G C27U — higher, 0.686
- C4A A14U A20C U28G A70U — lower, ≤ 0.5
- C4A A21G C33U G51C — lower, ≤ 0.5
- U3C U8A A15C C31G C49U A57U G67C — lower, ≤ 0.5
- U3G U13A U16A — higher, 0.65
- C4A A20U G44C C60A — lower, ≤ 0.5
- C4A A14U C27U U28A — higher, 0.859
- U3C G17C — higher, 0.78
- U3G C24A G58A — lower, ≤ 0.5
- U3G G39A A40G A57U C66U — lower, ≤ 0.5
- U3G C5U G39C U47A — lower, 0.538
- U3G U8A C31A C49A — lower, ≤ 0.5
- U3C U7A — higher, 0.772
- U3G U8G U19A A69C — lower, ≤ 0.5
- U3G C4U U35A G58A G67A — lower, ≤ 0.5
- U3G C5G G10A C30A C31G C49A C60U G67A — higher, 0.572
- U3G C4U U35A G58A — lower, ≤ 0.5
- C4A A57U — higher, 0.714
- U3G G12C U19C C60U — lower, ≤ 0.5
- U3C G51C A57G — lower, ≤ 0.5
- U3C G18C C31G C61A — lower, 0.535
- C4A A14G G63A — lower, ≤ 0.5
- U3C U7C U8A A15U G50A U53A — lower, ≤ 0.5
- U3C U16C G44A A45U C60A — lower, ≤ 0.5
- U3C U7A A42C C49U C55U — lower, ≤ 0.5
- U3G C24U C31U A69U — higher, 0.839
- U3G A69C — higher, 0.867
- U3C U54C G67C — lower, ≤ 0.5
- C4A A43U C62U — higher, 0.791
- U3G C30U A43U G48C G68C — lower, ≤ 0.5
- U3C U28G A57C — lower, ≤ 0.5
- U3G C29A — lower, 0.533
- U3G A15G A21U C24U G38A C61G C66U A69U — lower, ≤ 0.5
- U3C G39A — higher, 0.898
- C4A A65G A69U — higher, 0.617
- C4A A37U G50C — lower, ≤ 0.5
- U3C G44C C46A — higher, 0.672
- C4A A14U C34G G56C — lower, ≤ 0.5
- C4A A15G G17A U32C C62A A69U — lower, ≤ 0.5
- U3C U13C G17A C24U G52A — lower, ≤ 0.5
- U3G C22A C24U U35G A45U A65U A70U — lower, ≤ 0.5
- U3G G9C C33G C46U — lower, ≤ 0.5
- U3C U19G A21C U32A A37U — lower, ≤ 0.5
- U3C U16G U19A A43U A57U — lower, ≤ 0.5
- C4A A20U U28A C31U A65U — lower, ≤ 0.5
- U3C G39A A57U C62G — lower, ≤ 0.5
